Laboratory results: ChEMBL document CHEMBL1155689, “Evaluation of the total peroxyl radical-scavenging capacity of flavonoids: structure-activity relationships” (J Nat Prod, 2000)
Values belong to the compound of their own block, whether it stands above or below them.

Key:
[1] = Antioxidant scavenging activity against 2,2'-azobis-amidinopropane-induced peroxyl radicals assessed as total oxyradical scavenging capacity; assay type: physicochemical; set-up: unit not given here
Method in brief: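 Peroxyl radicals from thermal homolysis of ABAP at 39 °C, with 0.1 mM KMBA and 10 mM ABAP (final) in 100 mM potassium phosphate, pH 7.4. Ethylene in the headspace was measured by GC at 12-min intervals over 60 min. TOSC = 100 − (∫sample/∫control area × 100). rTOSC is the slope of the TOSC vs concentration regression within the linear range.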

[2] = Antioxidant scavenging activity against 2,2'-azobis-amidinopropane-induced peroxyl radicals assessed as total oxyradical scavenging capacity relative to Trolox; assay type: physicochemical
Method in brief: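 Uses the same ABAP/KMBA ethylene-GC assay: 39 °C, 0.1 mM KMBA, 10 mM ABAP, pH 7.4 phosphate, 60-min time course. TOSC comes from the areas under the kinetic curves, and rTOSC from the slope of TOSC against concentration. Comparative TOSC (cTOSC) expresses each rTOSC relative to the Trolox benchmark.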

SMILES: COc1cc(-c2cc(=O)c3c(O)c(OC)c(OC)c(OC)c3o2)ccc1O
- Activity [1]: 4.53
- Activity [2]: 0.81

SMILES: COc1ccc(-c2oc3cc(OC)c(OC)c(O)c3c(=O)c2OC)cc1OC [ARTEMETIN]
- Activity [1]: 1.55
- Activity [2]: 0.28

SMILES: O=c1c(O)c(-c2ccc(O)c(O)c2)oc2cc(O)cc(O)c12 [QUERCETIN]
- Activity [1]: 40.32
- Activity [2]: 7.17

SMILES: C[C@@H]1O[C@@H](OC[C@H]2O[C@@H](Oc3c(-c4ccc(O)c(O)c4)oc4cc(O)cc(O)c4c3=O)[C@H](O)[C@@H](O)[C@@H]2O)[C@H](O)[C@H](O)[C@H]1O [RUTIN]
- Activity [1]: 28.96
- Activity [2]: 5.15

Results, then the compound that gave them:

- Activity [1]: 8.53
- Activity [2]: 1.52
SMILES: COc1cc(-c2cc(=O)c3c(O)c(O)c(OC)c(OC)c3o2)ccc1O

- Activity [1]: 5.62
SMILES: Cc1c(C)c2c(c(C)c1O)CCC(C)(C(=O)O)O2 (stereo unspecified) [TROLOX]
